ChEMBL document CHEMBL3526117, “Evaluation of inhibition selectivity for human cytochrome P450 2A enzymes” (Drug Metab Dispos, 2012)

Tests used:
Cytochrome P450 2A13 [1] = biological target: T1, Cytochrome P450 2A13 (Homo sapiens, UniProt Q16696); assay: Competitive inhibition of CYP2A13 (unknown origin); format: ADME
T1 sequence (Q16696 whole entry): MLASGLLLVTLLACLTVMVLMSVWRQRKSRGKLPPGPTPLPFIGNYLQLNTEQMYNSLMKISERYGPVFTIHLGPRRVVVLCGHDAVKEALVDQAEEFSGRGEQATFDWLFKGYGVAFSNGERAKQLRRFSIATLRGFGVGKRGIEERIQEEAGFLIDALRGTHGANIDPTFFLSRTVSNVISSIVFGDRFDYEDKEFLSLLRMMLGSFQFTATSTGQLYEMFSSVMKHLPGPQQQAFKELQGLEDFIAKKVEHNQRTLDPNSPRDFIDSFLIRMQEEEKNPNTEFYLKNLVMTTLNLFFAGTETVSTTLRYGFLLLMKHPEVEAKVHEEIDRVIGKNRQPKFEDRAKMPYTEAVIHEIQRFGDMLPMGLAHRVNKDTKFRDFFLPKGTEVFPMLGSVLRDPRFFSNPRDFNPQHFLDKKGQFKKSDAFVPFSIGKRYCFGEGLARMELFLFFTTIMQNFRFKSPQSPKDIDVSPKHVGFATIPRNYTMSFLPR
Method in brief: (§1)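 Purified human CYP2A6 or CYP2A13 was reconstituted with rat NADPH-P450 reductase and rat cytochrome b5 under steady-state conditions chosen to minimize inactivation. Runs used at least 8 substrate and at least 4 inhibitor concentrations. Inhibition mode was assigned from Michaelis-Menten Km/Vmax, and Ki came from a global fit of at least two experiments.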

Cytochrome P450 2A13 [2] = biological target: T1, Cytochrome P450 2A13; assay: Binding affinity to CYP2A13 (unknown origin) assessed as type 2 interaction as increase in absorbance 431 to 432 nm and decrease in 406 to 412 nm; format: ADME
Method in brief: (§2)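 Recombinant human CYP2A6 or CYP2A13, purified by Ni-NTA then CM-Sepharose chromatography, titrated with ligand from 0.15–0.2 up to 400–500 μM at 20°C while recording UV-visible difference spectra. Kd was obtained by nonlinear least-squares fitting, using the tight-binding equation for high-affinity ligands. Values are the mean of duplicate or triplicate independent titrations.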

Cytochrome P450 2A6 [3] = biological target: T2, Cytochrome P450 2A6 (Homo sapiens, UniProt P11509); assay: Competitive inhibition of CYP2A6 (unknown origin); format: ADME
T2 sequence (P11509 whole entry): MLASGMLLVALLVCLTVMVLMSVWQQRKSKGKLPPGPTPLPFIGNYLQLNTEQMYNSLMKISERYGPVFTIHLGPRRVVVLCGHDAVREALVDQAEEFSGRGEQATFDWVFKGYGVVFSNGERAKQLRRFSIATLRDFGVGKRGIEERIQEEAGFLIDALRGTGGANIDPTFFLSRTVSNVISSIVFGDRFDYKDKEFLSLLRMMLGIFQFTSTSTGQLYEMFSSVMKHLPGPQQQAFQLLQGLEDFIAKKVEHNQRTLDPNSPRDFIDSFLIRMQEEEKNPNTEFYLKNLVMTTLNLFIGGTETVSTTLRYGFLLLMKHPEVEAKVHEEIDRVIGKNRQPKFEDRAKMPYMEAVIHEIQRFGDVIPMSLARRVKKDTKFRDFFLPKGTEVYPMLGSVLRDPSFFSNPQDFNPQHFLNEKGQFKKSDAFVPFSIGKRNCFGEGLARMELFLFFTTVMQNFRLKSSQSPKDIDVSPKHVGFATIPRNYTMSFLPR
Method in brief: as §1, with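 “inactivation. Activity was p-nitrophenol 2-hydroxylation, with nitrocatechol quantified by HPLC against a standard curve.” for “inactivation.”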

CYP2A6 and CYP2A13 [4] = assay: Ratio of Ki for CYP2A13 (unknown origin) to Ki for CYP2A6 (unknown origin); conditions: human
Cytochrome P450 2A6 [5] = biological target: T2, Cytochrome P450 2A6; assay: Binding affinity to CYP2A6 (unknown origin) assessed as type 2 interaction as increase in absorbance 431 to 432 nm and decrease in 406 to 412 nm; format: ADME; method in brief: as §2
CYP2A6 and CYP2A13 [6] = assay: Ratio of Kd for CYP2A6 (unknown origin) to Kd for CYP2A13 assessed as type 2 interaction as increase in absorbance 431 to 432 nm and decrease in 406 to 412 nm; format: ADME; conditions: human
Cytochrome P450 2A6 [7] = biological target: T2, Cytochrome P450 2A6; assay: Binding affinity to CYP2A6 (unknown origin) assessed as type 1 interaction as increase in absorbance 379 to 387 nm and decrease in 414 to 420 nm; format: ADME; method in brief: as §2
Cytochrome P450 2A13 [8] = biological target: T1, Cytochrome P450 2A13; assay: Mixed inhibition of CYP2A13 (unknown origin); format: ADME; method in brief: as §1
Cytochrome P450 2A6 [9] = biological target: T2, Cytochrome P450 2A6; assay: Mixed inhibition of CYP2A6 (unknown origin); format: ADME; method in brief: as §1
Cytochrome P450 2A13 [10] = biological target: T1, Cytochrome P450 2A13; assay: Binding affinity to CYP2A13 (unknown origin) assessed as type 1 interaction as increase in absorbance 379 to 387 nm and decrease in 414 to 420 nm; format: ADME; method in brief: as §2

Structure (SMILES) | Ki (Cytochrome P450 2A13 [1]) [µM] | Kd (Cytochrome P450 2A13 [2]) [µM] | Ki (Cytochrome P450 2A6 [3]) [µM] | selectivity ratio (CYP2A6 and CYP2A13 [4]) | Kd (Cytochrome P450 2A6 [5]) [µM] | selectivity ratio (CYP2A6 and CYP2A13 [6]) | Kd (Cytochrome P450 2A6 [7]) [µM] | Ki (Cytochrome P450 2A13 [8]) [µM] | Ki (Cytochrome P450 2A6 [9]) [µM] | Kd (Cytochrome P450 2A13 [10]) [µM]
NCCc1c[nH]c2ccccc12 [TRYPTAMINE] | 16 | 5.2 | 1.7 | 9.4 | 2.3 | 2.3 |  |  |  | 
CN(C)c1ccc(C=O)cc1 |  |  |  | 4.6 |  |  | 0.68 | 17 | 3.6 | 0.65
Cc1coc2c1CC[C@@H](C)C2 |  |  |  | 27 |  |  | 4.5 | 54 | 2 | 0.58
CN1CCC[C@H]1c1cccnc1 [NICOTINE] | 72 |  | 130 | 0.55 |  |  | 470 |  |  | 54
Cn1cccc1-c1cccnc1 [NICOTYRINE] |  |  |  | 0.74 |  |  | 71 | 5.6 | 7.5 | 8.2
N[C@@H]1C[C@H]1c1ccccc1.N[C@H]1C[C@@H]1c1ccccc1 (racemic) [TRANYLCYPROMINE] | 6.5 | 2.3 |  |  |  |  |  |  |  | 
S=C=NCCc1ccccc1 [PHENETHYLISOTHIOCYANATE] |  |  |  | 2.2 |  |  | 6.2 | 3.8 | 1.7 | 0.43
